# Test results taken from ChEMBL document CHEMBL1155063 (Bioorg Med Chem, 2008).
# Legend:
# CCRF-CEM = test: Cytotoxicity against human CCRF-CEM cells at 10 uM after 48 hrs by MTT assay; format: functional
# In short: (§1)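 Single-dose screen on the NCI 60-cell-line panel, run to the Developmental Therapeutics Program protocol (one-dose mean graph). Each value is the growth percentage of treated cells against untreated control cells.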
# [1] = Cytotoxicity against human TERT immortalized BJ1 cells at 10 uM after 48 hrs by MTT assay relative to control; format: cell-based, BJ
# In short: (§2)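 hTERT-immortalized BJ1 fibroblasts were grown in DMEM with 10% FCS, 1 mM pyruvate and 4 mM […]. Cells (about 2 × 10^3 per well) were seeded and held 24 h at 37 °C. Compounds were freshly dissolved in DMSO, diluted into medium and left on the cells 48 h. MTT was added for 4 h, then SDS/DMF lysis buffer for 16 h. Absorbance was read at 550 nm and expressed relative to untreated cells (100%).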
# OVCAR-8 = test: Cytotoxicity against human OVCAR8 cells at 10 uM after 48 hrs by MTT assay; format: functional; settings: OVCAR-8, 48 h; in short: as §1
# [2] = Cytotoxicity against human TERT immortalized BJ1 cells at 1 uM after 48 hrs by MTT assay relative to control; format: cell-based, BJ; in short: as §2
# SR = test: Cytotoxicity against human SR cells at 10 uM after 48 hrs by MTT assay; format: functional
# In short: (§3)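 Single-dose screen in the NCI 60-cell-line panel, run according to the Developmental Therapeutics Program protocol (one-dose mean graph). The result is the growth percentage of treated cells relative to untreated control cells.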
# NCI-H226 = test: Cytotoxicity against human NCI-H226 cells at 10 uM after 48 hrs by MTT assay; format: functional; settings: NCI-H226, 48 h; in short: as §1
# MOLT-4 = test: Cytotoxicity against human MOLT4 cells at 10 uM after 48 hrs by MTT assay; format: functional; settings: MOLT-4, 48 h; in short: as §1
# COLO 205 = test: Cytotoxicity against human COLO205 cells at 10 uM after 48 hrs by MTT assay; format: functional; settings: COLO 205, 48 h, values are per cent of control; in short: as §1
# M14 = test: Cytotoxicity against human M14 cells at 10 uM after 48 hrs by MTT assay; format: functional; settings: M14, 48 h, values are per cent of control; in short: as §1
# [3] = molecular target: T1, Telomerase reverse transcriptase (Homo sapiens, UniProt O14746); test: Effect on human TERT expressed in H1299 cells at 10 uM after 24 hrs by SEAP assay relative to control
# T1 sequence (O14746 whole entry): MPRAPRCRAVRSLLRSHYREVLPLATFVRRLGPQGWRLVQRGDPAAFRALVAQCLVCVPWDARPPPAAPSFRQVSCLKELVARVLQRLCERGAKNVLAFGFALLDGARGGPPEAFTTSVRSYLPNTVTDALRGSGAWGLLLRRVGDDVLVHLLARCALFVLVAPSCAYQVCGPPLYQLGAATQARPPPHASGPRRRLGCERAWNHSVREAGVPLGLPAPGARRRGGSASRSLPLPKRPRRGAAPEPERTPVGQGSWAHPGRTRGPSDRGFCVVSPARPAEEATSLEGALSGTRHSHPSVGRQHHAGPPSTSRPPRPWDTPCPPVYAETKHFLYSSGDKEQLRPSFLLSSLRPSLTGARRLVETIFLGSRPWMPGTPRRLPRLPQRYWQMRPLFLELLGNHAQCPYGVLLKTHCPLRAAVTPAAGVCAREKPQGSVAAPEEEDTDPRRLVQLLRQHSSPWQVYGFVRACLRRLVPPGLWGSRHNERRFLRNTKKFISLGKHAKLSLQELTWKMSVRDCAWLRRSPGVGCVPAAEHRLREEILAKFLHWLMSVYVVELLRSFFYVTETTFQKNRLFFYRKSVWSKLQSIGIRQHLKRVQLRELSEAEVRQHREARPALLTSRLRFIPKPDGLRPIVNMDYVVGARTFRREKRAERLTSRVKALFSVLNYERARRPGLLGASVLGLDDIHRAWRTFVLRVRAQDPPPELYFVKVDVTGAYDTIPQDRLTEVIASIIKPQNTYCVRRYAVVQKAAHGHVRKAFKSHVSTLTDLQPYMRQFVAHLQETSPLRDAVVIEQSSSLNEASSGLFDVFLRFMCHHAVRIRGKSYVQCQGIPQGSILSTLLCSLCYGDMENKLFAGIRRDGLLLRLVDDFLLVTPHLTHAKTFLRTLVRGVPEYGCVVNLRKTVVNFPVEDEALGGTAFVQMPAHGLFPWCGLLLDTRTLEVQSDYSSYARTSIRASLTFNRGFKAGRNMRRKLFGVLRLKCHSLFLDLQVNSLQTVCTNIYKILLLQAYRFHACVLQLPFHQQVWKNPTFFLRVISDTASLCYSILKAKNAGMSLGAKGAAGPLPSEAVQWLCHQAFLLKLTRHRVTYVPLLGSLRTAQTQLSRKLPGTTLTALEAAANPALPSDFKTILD
# SNB-75 = test: Cytotoxicity against human SNB75 cells at 10 uM after 48 hrs by MTT assay; format: functional; settings: SNB-75, 48 h, values are per cent of control; in short: as §3
# SN12C = test: Cytotoxicity against human SN12C cells at 10 uM after 48 hrs by MTT assay; format: functional; in short: as §1
# [4] = molecular target: T1, Telomerase reverse transcriptase; test: Effect on human TERT expressed in BJ1 cells at 1 uM after 24 hrs by SEAP assay realtive to control; settings: BJ
# PC-3 = test: Cytotoxicity against human PC3 cells at 10 uM after 48 hrs by MTT assay; format: functional; settings: PC-3, 48 h, values are per cent of control; in short: as §1
# Hs-578T = test: Cytotoxicity against human HS578T cells at 10 uM after 48 hrs by MTT assay; format: functional; settings: values are per cent of control; in short: as §1
# SF-295 = test: Cytotoxicity against human SF295 cells at 10 uM after 48 hrs by MTT assay; format: functional; settings: SF-295, 48 h, values are per cent of control; in short: as §1
# NCI-H460 = test: Growth percent of human NCI-H460 cells at 10 uM after 48 hrs by MTT assay; settings: NCI-H460, 48 h
# HCC 2998 = test: Growth percent of human HCC2998 cells at 10 uM after 48 hrs by MTT assay; settings: HCC 2998, 48 h
# ACHN = test: Cytotoxicity against human ACHN cells at 10 uM after 48 hrs by MTT assay; format: functional; in short: as §1
# UO-31 = test: Cytotoxicity against human UO31 cells at 10 uM after 48 hrs by MTT assay; format: functional; settings: UO-31, 48 h, values are per cent of control; in short: as §3
# SW-620 = test: Cytotoxicity against human SW620 cells at 10 uM after 48 hrs by MTT assay; format: functional; settings: SW-620, 48 h, values are per cent of control; in short: as §3
# MDA-MB-435 = test: Cytotoxicity against human MDA-MB-435 cells at 10 uM after 48 hrs by MTT assay; format: functional; settings: MDA-MB-435, 48 h; in short: as §1
# [5] = molecular target: T1, Telomerase reverse transcriptase; test: Effect on human TERT expressed in BJ1 cells at 10 uM after 24 hrs by SEAP assay relative to control; settings: BJ
# HL-60 = test: Cytotoxicity against human HL60 cells at 10 uM after 48 hrs by MTT assay; format: functional; settings: HL-60, 48 h; in short: as §1
# SF-268 = test: Cytotoxicity against human SF268 cells at 10 uM after 48 hrs by MTT assay; format: functional; settings: SF-268, 48 h, values are per cent of control; in short: as §1
# Malme-3M = test: Cytotoxicity against human MALME3M cells at 10 uM after 48 hrs by MTT assay; format: functional; settings: values are per cent of control; in short: as §1
# T47D = test: Cytotoxicity against human T47D cells at 10 uM after 48 hrs by MTT assay; format: functional; in short: as §3
# MDA-MB-231 = test: Cytotoxicity against human MDA-MB-231/ATCC cells at 10 uM after 48 hrs by MTT assay; format: functional; settings: MDA-MB-231, 48 h; in short: as §1
# UACC-62 = test: Cytotoxicity against human UACC62 cells at 10 uM after 48 hrs by MTT assay; format: functional; settings: UACC-62, 48 h, values are per cent of control; in short: as §3
# [6] = molecular target: T1, Telomerase reverse transcriptase; test: Effect on human TERT expressed in BJ1 cells at 100 uM after 24 hrs by SEAP assay relative to control; settings: BJ
# LOX IMVI = test: Cytotoxicity against human LOXIMVI cells at 10 uM after 48 hrs by MTT assay; format: functional; settings: values are per cent of control; in short: as §1
# OVCAR-4 = test: Cytotoxicity against human OVCAR4 cells at 10 uM after 48 hrs by MTT assay; format: functional; settings: OVCAR-4, 48 h; in short: as §1
# TK-10 = test: Cytotoxicity against human TK10 cells at 10 uM after 48 hrs by MTT assay; format: functional; settings: TK-10, 48 h, values are per cent of control; in short: as §3
# OVCAR-5 = test: Cytotoxicity against human OVCAR5 cells at 10 uM after 48 hrs by MTT assay; format: functional; settings: OVCAR-5, 48 h; in short: as §1
# HOP-62 = test: Cytotoxicity against human HOP62 cells at 10 uM after 48 hrs by MTT assay; format: functional; settings: HOP-62, 48 h; in short: as §1
# HCT-116 = test: Growth percent of human HCT116 cells at 10 uM after 48 hrs by MTT assay; settings: HCT-116, 48 h
# NCI-H23 = test: Cytotoxicity against human NCI-H23 cells at 10 uM after 48 hrs by MTT assay; format: functional; settings: NCI-H23, 48 h; in short: as §1
structure (smiles),measurement,setting,value
CN(C)CC(=O)Nc1ccc2c(c1)C(=O)c1cc(NC(=O)CN(C)C)ccc1C2=O,growth percent at 10 µM,CCRF-CEM,-13.2%
same,"viability at 48 h, 10 µM",[1],45%
same,growth percent at 10 µM,OVCAR-8,32.3%
same,"viability at 48 h, 1 µM",[2],96%
same,growth percent at 10 µM,SR,-46.5%
same,growth percent at 10 µM,NCI-H226,89.1%
same,growth percent at 10 µM,MOLT-4,29.1%
same,"growth, % of control at 10 µM",COLO 205,-73.6%
same,"growth, % of control at 10 µM",M14,75%
same,residual activity,[3],40%
same,"growth, % of control at 10 µM",SNB-75,76.1%
same,growth percent at 10 µM,SN12C,28%
same,residual activity,[4],96%
same,"growth, % of control at 10 µM",PC-3,59%
same,"growth, % of control at 10 µM",Hs-578T,-6.11%
same,"growth, % of control at 10 µM",SF-295,-83.5%
same,growth percent at 10 µM,NCI-H460,5.01%
same,growth percent at 10 µM,HCC 2998,-74%
same,growth percent at 10 µM,ACHN,66.4%
same,"growth, % of control at 10 µM",UO-31,-82.5%
same,"growth, % of control at 10 µM",SW-620,23.4%
same,growth percent at 10 µM,MDA-MB-435,68.4%
same,residual activity,[5],44%
same,growth percent at 10 µM,HL-60,-65%
same,"growth, % of control at 10 µM",SF-268,64.9%
same,"growth, % of control at 10 µM",Malme-3M,96.2%
same,growth percent at 10 µM,T47D,24.6%
same,growth percent at 10 µM,MDA-MB-231,4.49%
same,"growth, % of control at 10 µM",UACC-62,22.3%
same,residual activity,[6],3%
same,"growth, % of control at 10 µM",LOX IMVI,-52.3%
same,growth percent at 10 µM,OVCAR-4,45.7%
same,"growth, % of control at 10 µM",TK-10,73.5%
same,growth percent at 10 µM,OVCAR-5,73.2%
same,growth percent at 10 µM,HOP-62,29%
same,growth percent at 10 µM,HCT-116,19.1%
same,growth percent at 10 µM,NCI-H23,51.8%
